The source of these data is paper PMC11661117 (bioRxiv, 2025).

Series [1] relates to HSV-1 strain K26 (GFP-expressing). Put plainly: 3D bioprinted HSE, submerged model, apical HSV-1 infection, GFP signal. It counts as cell-based. As to conditions: for submerged Curve Class: CRC class for HSV-1 inhibition; for Emax: Human alphaherpesvirus 1, 48 h, read-out: submerged Max Inhibition (%). An outline of the steps: (§1)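 Skin equivalent: printed fibrin/gelatin/collagen dermis with tdTomato-labelled fibroblasts and 20,000 keratinocytes on a transwell. One day after keratinocyte seeding, GFP HSV-1 K26 (MOI 0.1) was added apically and test compound to the basal medium, and tissues fixed at 48 hpi. GFP and tdTomato total fluorescence were read from 4X z-stack maximum projections within a ~4 mm circular mask. Values were normalised to DMSO-infected and uninfected wells. Triplicate dose-response, curve-classed.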

Series [2] has as its system tdTomato fibroblasts. Put plainly: 3D bioprinted HSE, ALI model, tdTomato signal. The class given is cell-based, human. To be noted: read-out: ALI CC50; tdTomato fibroblasts, triplicate. In a few lines: (§2)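 Bioprinted dermal base (fibrinogen, gelatin, collagen I) on a transwell membrane, with 20,000 keratinocytes seeded on top and tdTomato-labelled fibroblasts. Four days after air-lift, GFP HSV-1 K26 (MOI 0.1, in cornification medium) and test compound were added basally, and tissues fixed at 48 hpi. Imaging: 4X z-stack maximum projection, edge mask and ≥14.8 µm object filter. GFP and tdTomato were normalised to infected DMSO and uninfected controls (tdTomato floor 0). Triplicate dose-response, curve-classed.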

In series [3] the test system is HSV-1 strain K26 (GFP-expressing). Put plainly: 3D bioprinted HSE, ALI model, basolateral HSV-1 infection, GFP signal. To be noted: for ALI Curve Class: CRC class for HSV-1 inhibition; for Emax: Human alphaherpesvirus 1, 48 h, read-out: ALI Max Inhibition (%). It counts as cell-based. In a few lines: as §2
Series [4] has as its system tdTomato fibroblasts. The experiment in a line: 3D bioprinted HSE, submerged model, tdTomato signal. The class given is cell-based, human. As to conditions: for CC50: read-out: submerged CC50, tdTomato fibroblasts, triplicate. In a few lines:
as §1

Series [5] is described as follows: 3D bioprinted HSE, ALI model, tdTomato signal. As to conditions: human. It counts as cell-based, human. An outline of the steps: as §2
In series [6] the test system is HSV-1 strain K26 (GFP-expressing). It counts as cell-based. To be noted: 2D monoculture.
Series [7] has the same test system. The class given is cell-based. As to conditions: 2D monoculture; for selectivity ratio: read-out: selectivity index in fibroblasts.
The nature of series [8]: 3D bioprinted HSE, submerged model, tdTomato signal. It counts as cell-based, human. As to conditions: human. In a few lines:
as §1

A further series has as its system primary keratinocytes. Put plainly: 2D cytotoxicity in uninfected primary keratinocytes. The class given is cell-based, human. To be noted: absence of viral infection.
The mark [9] stands for this setting: read-out: submerged IC50, triplicate, 48HPI.
The mark [10] stands for this setting: Human alphaherpesvirus 1, read-out: submerged IC50 (μM).
Setting [11] is: Human alphaherpesvirus 1, read-out: ALI IC50 (μM).

What is called IC50 is the concentration that inhibits the measured activity by half. For orientation: CC50 means the concentration giving 50% cytotoxicity.

As for `CC(C)c1cnn2c(NCc3ccccc3-n3cccn3)nc(OC3CCCNC3)nc12` (centres unmarked) [LDC4297], the “submerged Curve Class” value in [1] (triplicate) is −2.1. Further, the concentration for half-maximal inhibition (IC50) in series [1] (setting [9]) was determined as 0.68 µM; in series [3] (read-out: ALI IC50, triplicate, 48HPI), 0.11 µM. Further, the “submerged Max Inhibition (%)” value in [1] (triplicate, 48HPI) amounted to 94.82%. Besides, the CC50 with tdTomato fibroblasts [2] and in the series with tdTomato fibroblasts [4] was > 10000 nM in each case. For the same molecule, the “ALI Curve Class” value in series [3] (triplicate) is reported as −1.1. The “ALI Max Inhibition (%)” value in series [3] (triplicate, 48HPI) was found to be 99.87%.
As for `Cc1cccc(C)c1N(CC(=O)Nc1ccc(-c2ncon2)cc1)C(=O)C1CCS(=O)(=O)CC1` [Amenamevir], the Emax in [1] came out at 85.3%; in [3], 112%. The values for the half-maximal inhibitory concentration (IC50) in [1] (setting [10]) and in series [3] (setting [11]) were 0.27 µM and 0.16 µM, respectively. Further, the CC50 at 48 h in series [5] and in series [8] was > 10000 nM each time. For the same molecule, the “selectivity index in keratinocytes” value in series [6] is > 250. In series [7], the “selectivity index in fibroblasts” value is on record as > 400.
Take `O=C(/C=C\n1cnc(-c2cc(C(F)(F)F)cc(C(F)(F)F)c2)n1)NNc1ccccn1` [Verdinexor]: the Emax in [1] was 68.6%; in series [3], 108%. For the same molecule, the IC50 turned out to be 0.48 µM in series [1] (setting [10]) and 0.17 µM in [3] (setting [11]). Further, the CC50 at 48 h in series [5] and in series [8] was > 10000 nM in each case. Also, the “inhibition of viral GFP expression in keratinocytes” value in [6] was “at least 50%”.
As to `Nc1nc2c(ncn2COCCO)c(=O)[nH]1` [Acyclovir], the half-maximal inhibitory concentration (IC50) is 0.36 µM in [1] (submerged tissues, assay validation, fig. S5) and < 0.04 µM in [3] (Human alphaherpesvirus 1). Further, the “cytotoxic effects on the fibroblasts” value in the series with tdTomato fibroblasts [4] (submerged and ALI models, tdTomato signal) was “minimal cytotoxic effects”.
On to Fluoroemetine, for which the 50% cytotoxic concentration (CC50) with tdTomato fibroblasts [2] and in the series with tdTomato fibroblasts [4] was > 10000 nM throughout.
Turning to `CC(=O)O[C@H]1C[C@H](O[C@H]2[C@@H](O)C[C@H](O[C@H]3[C@@H](O)C[C@H](O[C@H]4CC[C@@]5(C)[C@H](CC[C@@H]6[C@@H]5C[C@@H](O)[C@]5(C)[C@@H](C7=CC(=O)OC7)CC[C@]65O)C4)O[C@@H]3C)O[C@@H]2C)O[C@H](C)[C@H]1O[C@@H]1O[C@H](CO)[C@@H](O)[C@H](O)[C@H]1O` [Lanatoside C], the Emax in [1] was determined as 107%; in series [3], 99.5%. Moreover, the IC50 came out at 0.09 µM in series [1] (setting [10]) and 0.08 µM in series [3] (setting [11]). Moreover, the CC50 at 48 h in [5] is > 10000 nM; in [8] it was 2490 nM. Also, the selectivity ratio in [7] was > 750. For the same molecule, the toxicity in keratinocytes result in the series on primary keratinocytes was “showed toxicity in keratinocytes”.
As to `CC1(C)CC(=O)c2c(C(F)(F)F)nn(-c3ccc(C(N)=O)c(N[C@H]4CC[C@H](O)CC4)c3)c2C1` [SNX-2112], the Emax was determined as 102% in series [1] and 107% in [3]. Besides, the IC50 in series [1] (setting [10]) was 0.05 µM; in series [3] (setting [11]) it was < 0.04 µM. The CC50 at 48 h in [5] is > 10000 nM; in series [8], 1140 nM. Moreover, the toxicity in keratinocytes entry with primary keratinocytes is “showed toxicity in keratinocytes”.
On to `COc1ccc(-c2nc(N3CCOCC3)c3sc(CN(C)c4ncc(C(=O)NO)cn4)cc3n2)cn1` [Fimepinostat], for which the Emax in series [1] was 87.4%; in series [3] it was 88.6%. Besides, the half-inhibitory concentration (IC50) in [1] (setting [10]) was 1.48 µM; in series [3] (setting [11]) it was < 0.04 µM. The 50% cytotoxic concentration (CC50) at 48 h in [5] and in series [8] was > 10000 nM throughout. The “inhibition of viral GFP expression in keratinocytes” value in series [6] is recorded as “at least 50%”.
Take `O=C(Nc1ccc([N+](=O)[O-])cc1Cl)c1cc(Cl)ccc1O` [Niclosamide]: the Emax was determined as 97.1% in [1] and 98.7% in series [3]. The figures for the IC50 in series [1] (setting [10]) and in [3] (setting [11]) were 0.39 µM and 0.11 µM, respectively. Moreover, the cytotoxic concentration (CC50) at 48 h in series [5] and in [8] was > 10000 nM in each case.
As for `Nc1ccn([C@@H]2O[C@H](CO)[C@@H](O)C2(F)F)c(=O)n1` [Gemcitabine], the Emax in [1] was found to be 99.8%; in series [3], 102%. Further, the values for the IC50 in series [1] (setting [10]) and in [3] (setting [11]) were 0.19 µM and 0.16 µM, respectively. The CC50 at 48 h in [5] and in [8] was > 10000 nM each time. For the same molecule, the selectivity ratio in series [7] is > 750. In addition, the toxicity in keratinocytes result in the series on primary keratinocytes is recorded as “showed toxicity in keratinocytes”.
Turning to `C=CC(=O)N1CC/C(=C\c2ccc(F)c([N+](=O)[O-])c2)C(=O)/C(=C/c2ccc(F)c([N+](=O)[O-])c2)C1` [VLX1570], the “submerged Curve Class” value in series [1] (triplicate) was −2.5. In addition, the half-maximal inhibitory concentration (IC50) turned out to be 6.67 µM in series [1] (setting [9]) and 0.16 µM in series [3] (setting [11]). The “submerged Max Inhibition (%)” value in series [1] (triplicate, 48HPI) is 55.49%. For the same molecule, the cytotoxic concentration (CC50) with tdTomato fibroblasts [2] was > 10000 nM; in the series on tdTomato fibroblasts [4] it was 8410 nM. For the same molecule, the “ALI Curve Class” value in series [3] (triplicate) was −1.1. In addition, in series [3] (triplicate, 48HPI), the “ALI Max Inhibition (%)” value stood at 101.22%.
Turning to `Cc1nc(N(C)C(=O)Cc2ccc(-c3ccccn3)cc2)sc1S(N)(=O)=O` [Pritelivir], the Emax in series [1] amounted to 94.6%; in series [3], 102%. For the same molecule, the values for the 50% inhibitory concentration (IC50) in series [1] (setting [10]) and in series [3] (setting [11]) were 0.5 µM and 0.21 µM, respectively. Besides, the 50% cytotoxic concentration (CC50) at 48 h in [5] and in series [8] was > 10000 nM throughout. Besides, the “selectivity index in keratinocytes” value in series [6] is given as > 250. Also, the “selectivity index in fibroblasts” value in [7] is > 400.
